Our source for the MIC values is ChEMBL document CHEMBL1157987, “Acylated flavonol glycosides from leaves of Stenochlaena palustris” (1999).

Common to all, as to format: functional
One assay relates to Bacillus cereus. In words: Antibacterial activity against Bacillus cereus ATCC 10702 after 20 hrs by MTT assay. Conditions: ATCC 10702, 20 h. The method, boiled down:
(§1)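 Overnight cultures in nutrient broth at 37 °C, diluted to ca. 10⁵ cells/mL in fresh medium. Compounds from 1 mg/mL MeOH stocks dried in wells, redissolved in DMSO plus broth and culture, then twofold serial dilutions in bacterial suspension. Plates held 20 h at 37 °C in moist atmosphere; 0.25% aqueous MTT added, 4 h further incubation; living bacteria seen as violet turbidity.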
For orientation: Tetrazolium dyes change colour on reduction, which living cells bring about.

In assay [1] the test system is Staphylococcus epidermidis. The assay can be described thus: Antibacterial activity against Staphylococcus epidermidis ATCC 12228 after 20 hrs by MTT assay. To be noted: ATCC 12228, 20 h. The method, boiled down: as §1
For a further assay, the system named is Staphylococcus aureus. In words: Antibacterial activity against Staphylococcus aureus ATCC 25923 after 20 hrs by MTT assay. To be noted: ATCC 25923, 20 h. The method, boiled down:
as §1

For the next assay, the system named is Micrococcus luteus. The assay can be described thus: Antibacterial activity against Micrococcus luteus ATCC 9341 after 20 hrs by MTT assay. Conditions: ATCC 9341, 20 h. The method, boiled down:
as §1

Converted amounts (≈) assume the structure as drawn.

Usually MIC stands for the lowest concentration found to suppress growth. Consider `O=C(/C=C/c1ccc(O)cc1)OC[C@H]1O[C@@H](Oc2c(-c3ccc(O)cc3)oc3cc(O)cc(O)c3c2=O)[C@H](O)[C@@H](OC(=O)/C=C/c2ccc(O)cc2)[C@@H]1O`, for which the minimal inhibitory concentration (MIC) (with Bacillus cereus; in assay [1]; in the assay with Staphylococcus aureus; against Micrococcus luteus) was above 256 µg/mL in each case.

In the case of `O=C(/C=C/c1ccc(O)cc1)O[C@@H]1[C@@H](O)[C@H](Oc2c(-c3ccc(O)cc3)oc3cc(O)cc(O)c3c2=O)O[C@H](CO)[C@H]1O`, the MIC (against Bacillus cereus; in assay [1]; against Staphylococcus aureus; against Micrococcus luteus) was above 256 µg/mL each time.

In the case of `COc1cc(/C=C/C(=O)OC[C@H]2O[C@@H](Oc3c(-c4ccc(O)cc4)oc4cc(O)cc(O)c4c3=O)[C@H](O)[C@@H](OC(=O)/C=C/c3ccc(O)cc3)[C@@H]2O)ccc1O`, the MIC (in the assay with Bacillus cereus; in assay [1]; in the assay with Staphylococcus aureus; against Micrococcus luteus) was above 256 µg/mL in each case.

As for `O=C(N[C@H](CO)[C@H](O)c1ccc([N+](=O)[O-])cc1)C(Cl)Cl` [CHLORAMPHENICOL], the minimal inhibitory concentration (MIC) against Bacillus cereus turned out to be 2 µg/mL (≈ 6.19 µM); in assay [1], 4 µg/mL (≈ 12.4 µM); against Staphylococcus aureus, 4 µg/mL (≈ 12.4 µM); in the assay on Micrococcus luteus it was 2 µg/mL (≈ 6.19 µM).

Turning to `O=C(/C=C\c1ccc(O)cc1)OC[C@H]1O[C@@H](Oc2c(-c3ccc(O)cc3)oc3cc(O)cc(O)c3c2=O)[C@H](O)[C@@H](OC(=O)/C=C\c2ccc(O)cc2)[C@@H]1O` [STENOPALUSTROSIDE A], the MIC was determined as 4 µg/mL (≈ 5.4 µM) in the assay on Bacillus cereus, 2 µg/mL (≈ 2.7 µM) in assay [1], 16 µg/mL (≈ 21.6 µM) in the assay with Staphylococcus aureus and 8 µg/mL (≈ 10.8 µM) with Micrococcus luteus.

As to `COc1cc(/C=C/C(=O)OC[C@H]2O[C@@H](Oc3c(-c4ccc(O)cc4)oc4cc(O)cc(O)c4c3=O)[C@H](O)[C@@H](OC(=O)/C=C\c3ccc(O)cc3)[C@@H]2O)ccc1O` [STENOPALUSTROSIDE B], the MIC against Bacillus cereus was 8 µg/mL (≈ 10.4 µM); in assay [1] it was 64 µg/mL (≈ 83 µM); against Staphylococcus aureus, 32 µg/mL (≈ 41.5 µM); against Micrococcus luteus, 16 µg/mL (≈ 20.8 µM).

As to `COc1cc(C(O)C(CO)Oc2ccc(/C=C/C(=O)OC[C@H]3O[C@@H](Oc4c(-c5ccc(O)cc5)oc5cc(O)cc(O)c5c4=O)[C@H](O)[C@@H](OC(=O)/C=C/c4ccc(O)cc4)[C@@H]3O)cc2OC)ccc1O` (some centres not stated) [STENOPALUSTROSIDE E], the MIC (in the assay on Bacillus cereus; in assay [1]; with Staphylococcus aureus; in the assay on Micrococcus luteus) was above 256 µg/mL throughout.

As for `O=C(/C=C/c1ccc(O)cc1)OC[C@H]1O[C@@H](Oc2c(-c3ccc(O)cc3)oc3cc(O)cc(O)c3c2=O)[C@H](O)[C@@H](O)[C@@H]1O` [TILIROSIDE], the MIC (with Bacillus cereus; in assay [1]; with Staphylococcus aureus; in the assay on Micrococcus luteus) was above 256 µg/mL in each case.
